Experimental data reported in ChEMBL document CHEMBL1275345, “Pyrazolo[1',5':1,6]pyrimido[4,5-d]pyridazin-4(3H)-ones as selective human A(1) adenosine receptor ligands” (Bioorg Med Chem, 2010).
Activity calls are given as the source filed them. No cut-off for these calls is given here.

Legend:
Format in all cases: cell-based
[1] = target: T1, Adenosine receptor A1 (Homo sapiens, UniProt P30542); assay: Displacement of [3H]DPCPX from human adenosine A1 receptor expressed in CHO-A1 cells after 60 mins
T1 sequence (P30542 whole entry): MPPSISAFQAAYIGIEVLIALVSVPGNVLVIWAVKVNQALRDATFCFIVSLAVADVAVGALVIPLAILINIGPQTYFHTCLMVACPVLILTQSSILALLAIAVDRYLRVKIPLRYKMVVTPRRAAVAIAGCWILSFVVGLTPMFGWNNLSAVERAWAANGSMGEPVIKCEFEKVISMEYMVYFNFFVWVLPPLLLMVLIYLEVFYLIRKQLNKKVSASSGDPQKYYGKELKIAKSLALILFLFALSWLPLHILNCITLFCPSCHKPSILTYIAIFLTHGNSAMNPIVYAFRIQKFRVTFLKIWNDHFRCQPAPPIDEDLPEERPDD
How it was run: (§1)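 Competition binding on membranes from CHO cells expressing human A1 receptor, labelled with 2 nM [3H]DPCPX. Non-specific binding defined with (R)-PIA. Incubation at 25 °C for 60 min, then filtration and beta scintillation counting. Result given as Ki (nM) or % inhibition at the single test concentration. Means of four separate assays, each in triplicate.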

[2] = target: Adenosine receptor A2a (Homo sapiens, UniProt P29274); assay: Displacement of [3H]ZM241385 from human adenosine A2a receptor expressed in HeLa cells at 10 uM after 30 mins
How it was run: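 [3H]ZM241385 specific binding in HeLa cells expressing human A2A receptor. Incubation at 25 °C for 30 min, followed by filtration and beta scintillation counting. Output is Ki (nM) or % inhibition at the single test concentration. Values are means of four separate assays, each performed in triplicate.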

[3] = target: T2, Adenosine receptor A2b (Homo sapiens) (UniProt P29275); assay: Displacement of [3H]DPCPX from human adenosine A2b receptor expressed in HEK293 cells at 10 uM after 30 mins
T2 sequence (whole entry): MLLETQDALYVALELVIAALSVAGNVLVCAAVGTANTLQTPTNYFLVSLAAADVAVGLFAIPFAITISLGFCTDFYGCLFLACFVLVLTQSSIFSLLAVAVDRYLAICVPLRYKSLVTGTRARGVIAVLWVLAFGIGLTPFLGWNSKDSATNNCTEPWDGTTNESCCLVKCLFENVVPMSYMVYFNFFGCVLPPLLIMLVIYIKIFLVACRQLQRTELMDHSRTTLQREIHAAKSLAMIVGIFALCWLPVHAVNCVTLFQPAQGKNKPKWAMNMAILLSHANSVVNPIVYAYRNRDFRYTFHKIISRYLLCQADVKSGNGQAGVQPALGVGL
How it was run: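 Human A2B receptor expressed in HEK-293 cells, with displacement of [3H]DPCPX. Incubated at 25 °C for 30 min, then filtered and counted by beta scintillation. Reported as Ki (nM) or percentage inhibition at the single test concentration. Means of four independent assays, each run in triplicate.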

[4] = target: T3, Adenosine receptor A3 (Homo sapiens) (UniProt P0DMS8); assay: Displacement of [3H]NECA from human adenosine A3 receptor expressed in HeLa cells at 10 uM after 180 mins
T3 sequence (whole entry): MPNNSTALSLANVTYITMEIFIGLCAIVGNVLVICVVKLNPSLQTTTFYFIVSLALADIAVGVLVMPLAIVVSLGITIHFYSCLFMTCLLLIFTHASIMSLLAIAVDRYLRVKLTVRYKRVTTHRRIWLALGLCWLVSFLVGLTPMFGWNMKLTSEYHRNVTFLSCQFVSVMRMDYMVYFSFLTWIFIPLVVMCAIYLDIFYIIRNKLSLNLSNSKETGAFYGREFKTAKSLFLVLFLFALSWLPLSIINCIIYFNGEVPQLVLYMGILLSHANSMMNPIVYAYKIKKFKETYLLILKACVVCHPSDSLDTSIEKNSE
How it was run: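 HeLa cells expressing human A3 receptor, with displacement of [3H]NECA. Incubated at 25 °C for 180 min, then filtered and counted by beta scintillation. Ki (nM) or percentage inhibition at the single test concentration. Means of four assays, each in triplicate.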

[5] = target: T4, Adenosine receptor A1 (Homo sapiens) (UniProt P30542); assay: Displacement of [3H]DPCPX from human adenosine A1 receptor expressed in CHO-A1 cells at 10 uM after 60 mins; how it was run: as §1
T4 sequence (whole entry): T1 sequence (P30542 whole entry)

Adenosine receptor A2a, sequence (P29274 whole entry): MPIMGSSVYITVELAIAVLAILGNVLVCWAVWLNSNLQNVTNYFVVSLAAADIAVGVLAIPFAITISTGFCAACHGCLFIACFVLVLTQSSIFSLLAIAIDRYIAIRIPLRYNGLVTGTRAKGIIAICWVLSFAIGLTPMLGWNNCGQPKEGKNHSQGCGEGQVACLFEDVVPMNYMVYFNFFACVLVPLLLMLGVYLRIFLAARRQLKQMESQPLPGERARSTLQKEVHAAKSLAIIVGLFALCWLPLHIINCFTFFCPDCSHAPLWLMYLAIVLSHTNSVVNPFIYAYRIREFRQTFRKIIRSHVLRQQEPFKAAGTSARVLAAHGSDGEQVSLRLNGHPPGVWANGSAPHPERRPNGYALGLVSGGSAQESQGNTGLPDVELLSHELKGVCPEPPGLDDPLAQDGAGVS

Row | SMILES | Ki [1] [nM] | inhibition [2] | inhibition [3] | inhibition [4] | inhibition [5] [%]
1 | Cc1nn(Cc2ccccc2)c(=O)c2nc(C)n3nc(-c4ccccc4)cc3c12 | 3250 | < 50% | < 50% | < 50% | –
2 | O=c1c2ncn3nc(-c4ccsc4)cc3c2c(-c2ccc(F)cc2)nn1Cc1ccccc1 | 123 | inactive | inactive | inactive | –
3 | Cc1nc2c(=O)n(Cc3ccccc3)nc(-c3cccc(F)c3)c2c2cc(-c3ccsc3)nn12 | – | inactive | inactive | inactive | < 50
4 | O=c1c2ncn3nc(-c4ccsc4)cc3c2c(-c2cccc(F)c2)nn1Cc1ccccc1 | 189 | inactive | inactive | inactive | –
5 | CCc1nc2c(=O)n(C(C)c3ccccc3)nc(C)c2c2cc(-c3ccccc3)nn12 (stereo not given) | 2380 | < 50% | < 50% | < 50% | –
6 | Cc1nn(Cc2ccccc2)c(=O)c2nc(C)n3nccc3c12 | – | < 50% | < 50% | < 50% | < 50
7 | Cc1nn(C(C)c2ccccc2)c(=O)c2ncn3nc(-c4ccccc4)cc3c12 (stereo not given) | 475 | < 50% | < 50% | < 50% | –
8 | Fc1ccc(-c2nnc(Cl)c3ncn4nc(-c5ccccc5)cc4c23)cc1 | – | inactive | inactive | inactive | < 50
9 | Cc1nn(Cc2ccccc2)c(=O)c2ncn3nccc3c12 | – | < 50% | < 50% | < 50% | < 50
10 | O=c1c2ncn3nc(-c4ccccc4)cc3c2c(-c2ccccc2)nn1Cc1ccccc1 | 1430 | inactive | inactive | inactive | –

More lines, now with the values ahead:

Row | Ki [1] [nM] | inhibition [2] | inhibition [3] | inhibition [4] | inhibition [5] [%] | SMILES
11 | 3240 | inactive | inactive | inactive | – | Cc1nc2c(=O)n(Cc3ccccc3)nc(-c3cccc(F)c3)c2c2cc(-c3ccccc3)nn12
12 | 1590 | inactive | inactive | inactive | – | Cc1nc2c(=O)n(Cc3ccccc3)nc(-c3ccccc3)c2c2cc(-c3ccccc3)nn12
13 | 92.7 | inactive | inactive | inactive | – | O=c1c2ncn3nc(-c4ccccc4)cc3c2c(-c2cccc(F)c2)nn1Cc1ccccc1
14 | 563 | inactive | inactive | inactive | – | CCCc1nc2c(=O)n(Cc3ccccc3)nc(-c3ccccc3)c2c2cc(-c3ccccc3)nn12
15 | 252 | inactive | inactive | inactive | – | O=c1c2ncn3nc(-c4ccccc4)cc3c2c(-c2ccc(F)cc2)nn1Cc1ccccc1
16 | – | inactive | inactive | inactive | < 50 | O=c1c2nc(C(F)(F)F)n3nc(-c4ccccc4)cc3c2c(-c2ccc(F)cc2)nn1Cc1ccccc1
17 | – | inactive | inactive | inactive | < 50 | CCc1nc2c(=O)n(Cc3ccccc3)nc(-c3ccc(F)cc3)c2c2cc(-c3ccccc3)nn12
18 | 2440 | inactive | inactive | inactive | – | CCc1nc2c(=O)n(Cc3ccccc3)nc(-c3ccccc3)c2c2cc(-c3ccccc3)nn12
19 | – | inactive | inactive | inactive | < 50 | CCc1nc2c(=O)n(Cc3ccccc3)nc(-c3cccc(F)c3)c2c2cc(-c3ccccc3)nn12
20 | – | inactive | inactive | inactive | < 50 | CC(C)c1nc2c(=O)n(Cc3ccccc3)nc(-c3ccccc3)c2c2cc(-c3ccccc3)nn12
